Rows were chosen to be rich in hits. Some 1.7% of all compounds tested hit in one or more screens of this group.
Scp1 inh: Scp-1 (human) phosphatase inhibition. Q9GZU7. Recombinant Scp1, phosphopeptide, malachite green phosphate absorbance. inhibition, % at 20 µM. 340,000 tested, 0.88% active;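 active = inhibition above about 50% at 20 µM, limit read from the data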;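 note: plate controls were DMSO wells with enzyme for no effect and wells lacking enzyme for full effect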
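Test system – truncated SCP-1 phosphatase (76-261aa) · Reagent – Phosphorylated 17-residue peptide substrate · Incubation – 45 min room-temperature reaction, 5 min colour, 30 min stabiliser · Detection – colorimetric phosphate reagent with accelerator and stabiliser, absorbance at 630 nm · Measure – % inhibition at 20 µM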
DNMT1 block: DNMT1 (human) enzyme inhibition; DNMT1 molecular beacon, Hinp1I cleavage, fluorescence; inhibition (reported as % activation of signal), % at 10 µM; 360,000 tested, 0.83% active; AID 588458; in the data active = inhibition above about 50%
STEP block: inhibitors of human striatal-enriched phosphatase STEP; P54829; recombinant STEP, OMFP fluorogenic substrate, fluorescence; inhibition, % at 20 µM; 360,000 tested, 0.25% active;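 active = inhibition at 20 µM, scaled per plate between control wells, above about 37%, limit read from the data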;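 note: 0% = DMSO with enzyme and substrate and 100% = substrate only without enzyme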
Target sequence (P54829 whole entry, looked up): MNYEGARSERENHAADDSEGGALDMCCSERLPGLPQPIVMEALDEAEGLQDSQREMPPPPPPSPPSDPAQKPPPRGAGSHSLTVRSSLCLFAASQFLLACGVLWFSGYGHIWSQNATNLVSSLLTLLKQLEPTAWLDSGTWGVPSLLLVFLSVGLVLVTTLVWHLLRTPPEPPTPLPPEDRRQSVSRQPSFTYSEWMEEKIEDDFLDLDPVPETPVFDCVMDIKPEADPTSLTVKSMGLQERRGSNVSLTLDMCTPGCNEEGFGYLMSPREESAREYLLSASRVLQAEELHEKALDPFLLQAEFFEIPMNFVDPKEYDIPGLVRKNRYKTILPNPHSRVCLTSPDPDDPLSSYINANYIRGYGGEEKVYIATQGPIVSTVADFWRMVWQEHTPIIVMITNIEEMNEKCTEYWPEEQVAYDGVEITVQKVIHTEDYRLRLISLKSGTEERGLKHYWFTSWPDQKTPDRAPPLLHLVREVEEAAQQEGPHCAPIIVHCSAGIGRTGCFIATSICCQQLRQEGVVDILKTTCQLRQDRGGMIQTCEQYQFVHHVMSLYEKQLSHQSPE
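Also added – OMFP at 25 µM · Test system – STEP tyrosine phosphatase · Technique – FITC-channel fluorescence of OMFP product · Schedule – 20 min at room temperature, dark · Evaluation – control-normalized % inhibition with plate pattern correction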
LMPTP inh: blocks human LMPTP phosphatase; recombinant LMPTP-A, OMFP fluorogenic substrate, fluorescence intensity; P24666; 360,000 tested, 0.22% active; inhibition, % at 20 µM;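 active = compounds that cut the enzyme signal by at least half of the control window in the single-dose screen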;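 note: plate controls were DMSO wells with enzyme plus substrate for no effect and substrate without enzyme for full effect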
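material = LMPTP-A | quantity = 0.625 nM enzyme | reagent = OMFP substrate, 400 µM final | buffer or medium = Bis-Tris pH 6.0, DTT, detergent | detection = endpoint fluorescence intensity from OMFP dephosphorylation | dosing = single 20 µM dose | read-out basis = % inhibition relative to no-enzyme and uninhibited control wells | control set = no-enzyme and uninhibited controls | timing = 50 min at room temperature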
SUMO1-SIM PPI: modulators of human SUMO1-mediated protein-protein interactions; 360,000 tested, 0.33% active; P63165; SUMO1 binding to a labelled peptide, TR-FRET, 1 h; AID 602429; inhibition, % at 20 µM; in the data active = inhibition above about 37%
Target sequence (P63165 whole entry, looked up): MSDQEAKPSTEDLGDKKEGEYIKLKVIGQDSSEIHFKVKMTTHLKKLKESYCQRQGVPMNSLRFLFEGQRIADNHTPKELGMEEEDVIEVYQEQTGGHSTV
DNMT1 interf DR: counter-screen for DNMT1 inhibitors: spectral interference, dose response; shares compounds with DNMT1 block; molecular beacon fluorescence; IC50, µM; 200 tested, under 10 active; AID 602382; call rule not given here
DNMT1 inh conf: confirmation of human DNMT1 inhibitors. shares compounds with DNMT1 block. DNMT1 molecular beacon HinP1I cleavage, fluorescence. inhibition, % at 10 µM. 2,300 tested, 8% active;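 active = average inhibition of at least 30% in the single-concentration confirmation test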
DNMT1 interf: beacon fluorescence artifact counter-screen; AID 602387; DNMT1 molecular beacon spectral interference counterscreen, fluorescence 485/520; 2,300 tested, 1% active; shares compounds with DNMT1 block; activation (fluorescence interference), % at 10 µM;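 active = activation of at least 30% at 10 µM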;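 note: DNMT1 catalytic domain with a HinP1I cleavage step and a FAM/dabcyl DNA beacon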
* marks the source's active call; other numbers are inactive results; nt = no result shown.

SMILES	Scp1 inh	DNMT1 block	STEP block	LMPTP inh	SUMO1-SIM PPI	DNMT1 inh conf	DNMT1 interf	others
Cc1ccc([N+](=O)[O-])cc1-c1ccc(/C=C(\C#N)c2[nH]nc(N)c2C#N)o1	36	84*	37	71*	58*	6	-6
N#Cc1c(NC(=O)CSc2ncnc3sccc23)oc(-c2ccco2)c1-c1ccco1	-1	92*	2	12	39	5	2
CSc1nnc(C)c(=O)n1COC(=O)COc1ccc(Cl)cc1	-10	110*	-3	-1	3	-2	-2
O=C(N/N=C/c1ccccc1O)c1ccc2c(c1)OCO2	-15	0	2	-2	-7	nt	nt
CC(C)C[C@H]1CNC(=O)C(=O)N1CC1CCN(CCc2ccccc2)CC1	nt	-6	1	-1	0	nt	nt
Cc1cccc(Nc2nc(Cl)ncc2F)c1C	-3	1	0	-4	0	nt	nt
CCC1(c2ccccc2)NC(=O)N(CC(=O)N(C)CC(=O)Nc2cccc(OC)c2)C1=O (stereo not drawn)	-4	-2	-2	-2	6	nt	nt
Cc1nc(SCC(=O)NCc2ccco2)c2c(C)c(C)sc2n1	-1	0	3	-1	-1	nt	nt
Nc1c(C(=O)C2CC2)sc2nc(-c3ccccc3)cc(C(F)(F)F)c12	-5	68*	-41	1	-6	51*	37*
O=S(=O)(c1ccc(NCCOc2ccccc2)nc1)N1CCCC1	-2	-1	-1	1	3	nt	nt
Cc1cccc(C)c1NC(=O)/C(C#N)=C/c1ccc(-c2ccc(C(=O)O)cc2)o1	34	16	7	1	-17	nt	nt
COc1ccc(C(=O)NC2CC3CCCC(C2)N3Cc2ccccc2)cc1OC (stereo not drawn)	-2	1	-1	-1	2	nt	nt
O=C(O)CCN1C(=O)/C(=C\c2ccncc2)SC1=S	-6	0	0	1	-26	nt	nt
COc1ccc(C(=O)CSc2nnc(-c3ccco3)c(-c3ccco3)n2)cc1	87*	76*	5	33	16	4	4
COc1cccc(CN(C)C(=O)c2ccc(NC(=O)CC3SC(N4CCCC4)=NC3=O)cc2)c1OC (stereo not drawn)	-10	0	-1	-1	-3	nt	nt
COc1cc2c(cc1NC(=O)CSc1nnnn1-c1ccccc1)oc1ccccc12	-4	52*	-2	-1	-1	1	-3
CC(OC(=O)CCN=C1NS(=O)(=O)c2ccccc21)C(=O)c1ccccc1 (stereo not drawn)	-6	72*	-1	-1	7	4	2
CCC(Cc1ccccc1)OC(=O)c1ccccc1C(=O)O (stereo not drawn)	-13	0	-2	1	2	nt	nt
COc1ccc(OC)c(NC(=O)CSc2nc(N3CCOCC3)nc(N3CCOCC3)n2)c1	-2	-2	0	1	5	nt	nt
COc1ccc(Cc2c(-c3ccco3)nc3ccc(Cl)cn23)c(C)c1	nt	84*	2	8	4	3	0
COc1ccc(Br)cc1C(=O)NC(=S)Nc1ccc(Cl)c(C(=O)O)c1	31	4	8	3	15	nt	nt
O=C(Nc1cccc(S(=O)(=O)NC2=NCCCCC2)c1)c1cc(-c2ccncc2)nc2ccccc12	-6	-17	2	2	-16	nt	nt
CCn1cnc2cc(NCc3ccc(OC)cc3)ccc21	-10	-3	3	0	-3	nt	nt
O=C(c1ccc2[nH]c3c(c2c1)CCCC3)N1CCN(c2ccc(F)cc2)CC1	-2	59*	2	2	1	1	6
COc1ccc(S(=O)(=O)c2ccc(OC)c(OC)c2)cc1OC	-6	2	-2	-3	21	nt	nt
SMILES	Scp1 inh	DNMT1 block	STEP block	LMPTP inh	SUMO1-SIM PPI	DNMT1 inh conf	DNMT1 interf	others
O=C(OCc1ccccc1)/C(=C/c1cccc2ccccc12)NC(=O)c1ccccc1	-8	-3	-2	3	-6	nt	nt
COC(=O)c1cc2occc2n1Cc1nc(-c2ccccc2Cl)oc1C	-13	86*	-12	0	2	1	2
CSC1=NSC2=NC(=O)/C(=C/c3coc4ccccc4c3=O)C(=N)N12	-11	-6	-80	-1	5	nt	nt
CCOc1cccc(=O)c2c(C)n(Cc3ccco3)c(C)c12	7	81*	6	11	4	4	4
O=C(O)COn1c(-c2ccccc2)nc2ccc([N+](=O)[O-])cc21	81*	66*	17	28	12	2	-1
Cn1ccc2c(N3c4ccccc4CCc4ccccc43)cc3c(c21)C1CCC3O1 (stereo not drawn)	nt	50*	6	5	-7	1	2
CSc1nnc(-c2ccco2)c(-c2ccco2)n1	47	95*	3	5	22	2	4
Cc1c(C(=O)OCC(=O)N2CC(=O)Nc3ccccc32)oc2ccc(Br)cc12	-6	51*	5	1	-1	1	2
O=[N+]([O-])c1ccc(/C=C/C2=NN(c3ccccc3)C(c3ccco3)C2)o1 (stereo not drawn)	79*	75*	5	10	-16	2	5
CCc1noc(C)c1C(=O)N1CCN(S(=O)(=O)c2ccc(Br)cc2Cl)CC1	3	2	-2	-1	2	nt	nt
Cc1ccc(-c2csc(N3CCN(CCCn4c(C(F)(F)F)nc5ccccc54)CC3)n2)cc1	0	-4	-4	4	5	nt	nt
CCOc1cc(/C=N/NC(=O)c2cccnc2)ccc1OCC(=O)N(C)C	-6	0	0	-1	-8	nt	nt
Cn1c(N)c(C(=O)COC(=O)/C=C/c2cccc(Cl)c2)c(=O)n(C)c1=O	-8	66*	0	12	-10	3	4
O=C1CC(N2CCN(c3nc4ccccc4s3)CC2)C(=O)N1Cc1cccs1 (stereo not drawn)	-3	-4	-2	0	1	nt	nt
CC1=C(C#N)C(Nc2cc(C)ccn2)(C(F)(F)F)C(=O)N1 (stereo not drawn)	-20	-2	0	0	1	nt	nt
